Laboratory results reported in ChEMBL document CHEMBL5321236, “Fluoro-labelled sp2-iminoglycolipids with immunomodulatory properties” (Eur J Med Chem, 2023).
Activity calls are given as the source filed them. The rule behind the calls is not given here.

Columns and labels:
[1] = tested on: A549; assay: Growth inhibition of human A549 cells measured after 48 hrs by SRB colorimetric assay; format: functional
Procedure, shortened: (§1)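 NCI-based protocol with sulforhodamine B read-out. Seeded 2500 (A549, HBL-100, HeLa, SW1573), 5000 (T-47D, WiDr, SW1573/P-gp) or 7000 (BJ-hTERT) cells/well. Exposed 48 h to serial decimal dilutions, 0.001–100 μM, from 40 mM DMSO stock. GI50 by NCI formulas; mean of three or more experiments ± SD.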

[2] = tested on: WiDr; assay: Growth inhibition of human WiDr cells measured after 48 hrs by SRB colorimetric assay; format: functional; procedure, shortened: as §1
[3] = tested on: T47D; assay: Growth inhibition of human T47D cells measured after 48 hrs by SRB colorimetric assay; format: functional; procedure, shortened: as §1
[4] = tested on: HeLa; assay: Growth inhibition of human HeLa cells measured after 48 hrs by SRB colorimetric assay; format: functional; procedure, shortened: as §1
[5] = tested on: HBL-100; assay: Growth inhibition of human HBL-100 cells measured after 48 hrs by SRB colorimetric assay; format: functional; procedure, shortened: as §1
[6] = tested on: SW1573; assay: Growth inhibition of human SW1573 cells measured after 48 hrs by SRB colorimetric assay; format: functional; procedure, shortened: as §1
[7] = tested on: SW1573; assay: Growth inhibition of human SW1573 cells overexpressing P-glycoprotein measured after 48 hrs in presence of verapamil by SRB colorimetric assay; format: functional
Procedure, shortened: as §1, with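 “read-out. Cells grown in RPMI 1640 with 5% FBS and 1 mM glutamine at 37 °C, 5% CO₂.” for “read-out.”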

[8] = Resistance factor, ratio of GI50 for growth inhibition of human SW1573 cells overexpressing P-glycoprotein measured after 48 hrs in presence of verapamil to GI50 for growth inhibition of human SW1573 cells measured after 48 hrs in presence of verapamil; format: functional
Procedure, shortened: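 SW1573 parental and P-gp-overexpressing cells given 48 h exposure to serial dilutions (0.001–100 μM) in medium containing verapamil at a final 10 μM as P-gp transport inhibitor. SRB read-out, GI50 by NCI formulas. Resistance factor taken as GI50 in SW1573/P-gp divided by GI50 in SW1573.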

[9] = tested on: SW1573; assay: Growth inhibition of human SW1573 cells overexpressing P-glycoprotein measured after 48 hrs in absence of verapamil by SRB colorimetric assay; format: functional
Procedure, shortened: as §1, with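 “read-out. Cells grown in RPMI 1640 with 5% FBS and 1 mM glutamine at 37 °C, 5% CO₂.” for “read-out.”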

[10] = tested on: SW1573; assay: Growth inhibition of human SW1573 cells measured after 48 hrs in presence of verapamil by SRB colorimetric assay; format: functional
Procedure, shortened: as §1, with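 “read-out. Cells grown in RPMI 1640 with 5% FBS and 1 mM glutamine at 37 °C, 5% CO₂.” for “read-out.”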

[11] = Resistance factor, ratio of GI50 for growth inhibition of human SW1573 cells overexpressing P-glycoprotein measured after 48 hrs in absence of verapamil to GI50 for growth inhibition of human SW1573 cells measured after 48 hrs in absence of verapamil; format: functional
Procedure, shortened: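 Resistance factor: GI50 in P-gp-overexpressing SW1573 divided by GI50 in parental SW1573, each from 48 h SRB growth-inhibition assay without verapamil. Values are means of three or more independent experiments.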

[12] = tested on: SW1573; assay: Growth inhibition of human SW1573 cells measured after 48 hrs in absence of verapamil by SRB colorimetric assay; format: functional
Procedure, shortened: as §1, with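 “read-out. Cells grown in RPMI 1640 with 5% FBS and 1 mM glutamine at 37 °C, 5% CO₂.” for “read-out.”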

[13] = tested on: BV-2; assay: Protection against LPS induced inflammation in mouse BV-2 cells assessed as decrease in IL1-beta mRNA expression at 10 uM incubated for 24 hrs with LPS stimulation by qRT-PCR analysis
[14] = tested on: BV-2; assay: Protection against LPS induced inflammation in mouse BV-2 cells assessed as decrease in Tnf-alpha mRNA expression at 10 uM incubated for 24 hrs with LPS stimulation by qRT-PCR analysis
[15] = tested on: BV-2; assay: Cytotoxicity against mouse BV-2 cells at 10 uM measured after 24 hr by crystal violet staining based analysis; format: toxicity, cell-based; conditions: bv-2, 24 h
Procedure, shortened: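 Bv.2 cells grown to 70% confluence, exposed 24 h in serum-free medium to 0.1, 1.0, 10 and 25 μM. Fixed with 1% glutaraldehyde, stained with 0.1% crystal violet, dye released in 10% acetic acid, absorbance 590 nm. Mean ± SEM, n ≥ 3 independent experiments.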

[16] = target: Mitogen-activated protein kinase 14 (Mus musculus) (UniProt P47811); assay: Inhibition of LPS-stimulated p38 alpha phosphorylation in mouse BV-2 cells at 10 uM measured after 60 to 90 mins by Western blot analysis; format: cell-based; conditions: time 60-90 min
Procedure, shortened: (§2)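 Bv.2 cells exposed with or without LPS for 15–90 min. Protein extracts run on SDS-PAGE, blotted to PVDF, probed with anti-phospho-p38α MAPK and anti-total p38α MAPK (1:1000), ECL detection. Quantified by densitometry, mean ± SEM, n = 3.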

[17] = tested on: BV-2; assay: Antiinflammatory activity in mouse BV-2 cells assessed as restoration of […] expression level at 10 uM incubated for 24 hrs with LPS stimulation by qRT-PCR analysis; format: functional, cell-based
Procedure, shortened: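 Bv.2 microglia stimulated with LPS 200 ng/mL with or without compound at 10 μM for 24 h. Arg1 mRNA measured by qRT-PCR, Actinb as housekeeping gene, 2^-ΔΔCT method, fold change relative to basal. n ≥ 4 independent experiments in triplicate.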

[18] = target: Mitogen-activated protein kinase 14 (Mus musculus) (UniProt P47811); assay: Inhibition of LPS-stimulated p38 alpha phosphorylation in mouse BV-2 cells at 10 uM measured after 30 mins by Western blot analysis; format: cell-based; procedure, shortened: as §2

Sequence of Mitogen-activated protein kinase 14 (Mus musculus) (P47811 whole entry): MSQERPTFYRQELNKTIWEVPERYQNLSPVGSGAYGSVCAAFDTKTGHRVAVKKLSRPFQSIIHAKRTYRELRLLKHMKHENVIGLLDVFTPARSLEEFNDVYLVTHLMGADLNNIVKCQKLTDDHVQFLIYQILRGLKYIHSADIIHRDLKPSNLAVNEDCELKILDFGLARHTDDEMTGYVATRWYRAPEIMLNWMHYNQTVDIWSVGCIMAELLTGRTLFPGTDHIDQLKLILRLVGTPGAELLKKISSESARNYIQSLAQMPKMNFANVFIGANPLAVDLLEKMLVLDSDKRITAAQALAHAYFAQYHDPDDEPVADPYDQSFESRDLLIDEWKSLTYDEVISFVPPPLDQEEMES

| Compound | GI50 [1] [µM] | GI50 [2] [µM] | GI50 [3] [µM] | GI50 [4] [µM] | GI50 [5] [µM] | GI50 [6] [µM] | GI50 [7] [nM] | RatioGI50 [8] | GI50 [9] [nM] | GI50 [10] [nM] | RatioGI50 [11] | GI50 [12] [nM] | Activity [13] | Activity [14] | Activity [15] | inhibition [16] | Activity [17] | inhibition [18] |
| --- | --- | --- | --- | --- | --- | --- | --- | --- | --- | --- | --- | --- | --- | --- | --- | --- | --- | --- |
| O=C1OC[C@@H]2[C@@H](O)[C@H](O)[C@H](O)[C@@H](O)N12 | > 100 | > 100 | > 100 | > 100 | > 100 | > 100 | – | – | – | – | – | – | – | – | – | – | – | – |
| CC(=O)O[C@H]1C(=O)[C@@]2(C)[C@H]([C@H](OC(=O)c3ccccc3)[C@]3(O)C[C@H](OC(=O)[C@H](O)[C@@H](NC(=O)c4ccccc4)c4ccccc4)C(C)=C1C3(C)C)[C@]1(OC(C)=O)CO[C@@H]1C[C@@H]2O [PACLITAXEL] | – | – | – | – | – | – | 0.31 | 0.7 | 300 | 0.46 | 564 | 0.53 | – | – | – | – | – | – |
| O=C1OC[C@@H]2[C@@H](O)[C@H](OCc3ccccc3)[C@@H](F)[C@@H](O)N12 | > 100 | > 100 | > 100 | > 100 | > 100 | > 100 | – | – | – | – | – | – | – | – | – | – | – | – |
| O=C1OC[C@@H]2[C@@H](O)[C@H](O)[C@@H](O)[C@@H](O)N12 | > 100 | > 100 | > 100 | > 100 | > 100 | > 100 | – | – | – | – | – | – | – | – | – | – | – | – |
| CCCCCCCCCCCCS[C@@H]1[C@@H](F)[C@@H](OCc2ccccc2)[C@H](O)[C@H]2COC(=O)N21 | 13 | 18 | 20 | 19 | 18 | 18 | – | – | – | – | – | – | – | – | – | – | – | – |
| CCCCCCCCCCCCS[C@@H]1[C@H](F)[C@@H](OCc2ccccc2)[C@H](O)[C@H]2COC(=O)N21 | 18 | 20 | 18 | 13 | 19 | 19 | – | – | – | – | – | – | – | – | – | – | – | – |
| CCCCCCCCCCCCS[C@@H]1[C@H](O)[C@@H](O)[C@H](O)[C@H]2COC(=O)N21 | 16 | 18 | 18 | 17 | 17 | 18 | – | – | – | – | – | – | – | – | – | – | – | – |
| CCCCCCCCCCCCS[C@@H]1[C@H](F)[C@@H](O)[C@H](O)[C@H]2COC(=O)N21 | 17 | 21 | 21 | 19 | 22 | 22 | – | – | – | – | – | – | Active | Active | Non-Toxic | – | – | – |
| CCCCCCCCCCCCS[C@@H]1[C@@H](O)[C@@H](O)[C@H](O)[C@H]2COC(=O)N21 | 18 | 23 | 25 | 19 | 26 | 25 | – | – | – | – | – | – | – | – | – | – | – | – |
| O=C1OC[C@@H]2[C@@H](O)[C@H](O)[C@@H](F)[C@@H](O)N12 | > 100 | > 100 | > 100 | > 100 | > 100 | > 100 | – | – | – | – | – | – | Active | Active | Non-Toxic | – | – | – |
| CCCCCCCCCCCCS(=O)(=O)[C@@H]1[C@@H](OC)[C@@H](O)[C@H](O)[C@H]2COC(=O)N21 | 15 | 21 | 17 | 20 | 20 | 21 | – | – | – | – | – | – | – | – | – | – | – | – |
| CCCCCCCCCCCCS(=O)(=O)[C@@H]1[C@@H](F)[C@@H](O)[C@H](O)[C@H]2COC(=O)N21 | 2.9 | 4.3 | 10 | 3.1 | 7.4 | 3.6 | – | – | – | – | – | – | – | – | – | – | – | – |
| O=C1OC[C@@H]2[C@@H](O)[C@H](OCc3ccccc3)[C@H](F)[C@@H](O)N12 | > 100 | > 100 | > 100 | > 100 | > 100 | > 100 | – | – | – | – | – | – | – | – | – | – | – | – |
| O=c1[nH]cc(F)c(=O)[nH]1 [FLUOROURACIL] | 2.2 | 49 | 47 | 15 | 5.5 | 4.3 | – | – | – | – | – | – | – | – | – | – | – | – |
| CCCCCCCCCCCCS(=O)(=O)[C@@H]1[C@H](O)[C@@H](OCc2ccccc2)[C@H](O)[C@H]2COC(=O)N21 | 7.1 | 13 | 14 | 9.2 | 15 | 10 | – | – | – | – | – | – | Active | Active | Non-Toxic | – | – | – |
| O=C1OC[C@@H]2[C@@H](O)[C@H](O)[C@H](F)[C@@H](O)N12 | > 100 | > 100 | > 100 | > 100 | > 100 | > 100 | – | – | – | – | – | – | – | – | – | – | – | – |
| CCCCCCCCCCCCS(=O)(=O)[C@@H]1[C@H](F)[C@@H](OCc2ccccc2)[C@H](O)[C@H]2COC(=O)N21 | 4.3 | 3.6 | 9.7 | 3.3 | 4.2 | 4.2 | – | – | – | – | – | – | Active | Active | Non-Toxic | inactive | Active | inactive |
| CCCCCCCCCCCCS(=O)(=O)[C@@H]1[C@@H](F)[C@@H](OCc2ccccc2)[C@H](O)[C@H]2COC(=O)N21 | 4.2 | 4.3 | 3.8 | 3.6 | 3.4 | 4.5 | – | – | – | – | – | – | – | – | – | – | – | – |
